# CHO parental Ca = ATP-evoked calcium signal inhibitors, parental CHO, primary screen, counter-screen for OX1R antagonist project, cell-based, fluorescence, Fluo-8 calcium dye; parental CHO-K1, ATP-induced calcium, Fluo-8 fluorescence; inhibition, % at 5.6 µM; hit rate 0.63% among 330,000;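 active = inhibition above that plate's mean sample inhibition plus 3 SD, cut at about 26% in these data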;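 also: 0% = ATP-challenged DMSO wells and 100% = DMSO wells without ATP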
#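 Test system: parental CHO cells; detection: calcium-sensitive Fluo-8 fluorescence; evaluation: percent inhibition of calcium signal; also added: ATP as calcium-mobilizing challenge; repeats: one well per compound; control set: ATP-challenged DMSO wells low, unchallenged DMSO wells high; compound: single nominal dose of 5.6 µM per compound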
# TAAR1 ag = human TAAR1 agonists, primary screen, Fluo-8 calcium fluorescence, CHO RD-HGA16 cells; Trace amine-associated receptor 1 (Homo sapiens), Q96RJ0; AID 624467, 2012; vehicle wells 0%, saturating PEA agonist 100%; activation, % at 3 µM; hit rate 0.99% among 360,000;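 active = activation above the mean activation of all test compounds in the run plus 3 SD, cut at about 38% in these data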
# Target sequence (Q96RJ0 whole entry, looked up): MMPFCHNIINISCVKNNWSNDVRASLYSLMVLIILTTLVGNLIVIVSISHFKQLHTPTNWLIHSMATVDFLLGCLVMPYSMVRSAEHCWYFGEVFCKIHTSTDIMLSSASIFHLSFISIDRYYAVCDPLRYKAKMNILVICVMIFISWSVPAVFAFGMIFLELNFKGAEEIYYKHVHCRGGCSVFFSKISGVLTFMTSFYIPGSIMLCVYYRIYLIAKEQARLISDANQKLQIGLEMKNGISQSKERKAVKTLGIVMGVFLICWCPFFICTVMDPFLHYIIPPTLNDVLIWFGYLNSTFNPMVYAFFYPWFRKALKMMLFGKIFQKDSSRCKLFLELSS
#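 System: CHO-derived RD-HGA16 cells with stable Gα16 and human TAAR1. Times: 17-24 h plating, Fluo-8 75 min 37 °C, 30 min RT. Measured by: calcium-sensitive Fluo-8 signal, excitation 470-495, emission 515-575 nm. Read-out basis: % activation relative to PEA EC100 response. Control set: DMSO and PEA EC100. Repeats: no replicates (n 1).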
# GPR7 antag = GPR7 receptor antagonists, primary screen, cell-based, fluorescence, single concentration. Neuropeptides B/W receptor type 1 (Homo sapiens), P48145. hit rate 1.1% among 290,000. GPR7-expressing cells, fluorescence antagonist assay. AID 1861, 2009. inhibition, % at 4.4 µM; in the data active = inhibition above about 16%, passing the limit was not always enough;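 also: cells stimulated with the agonist NPW; 0% = agonist with vehicle and 100% = vehicle without agonist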
# Target sequence (P48145 whole entry, looked up): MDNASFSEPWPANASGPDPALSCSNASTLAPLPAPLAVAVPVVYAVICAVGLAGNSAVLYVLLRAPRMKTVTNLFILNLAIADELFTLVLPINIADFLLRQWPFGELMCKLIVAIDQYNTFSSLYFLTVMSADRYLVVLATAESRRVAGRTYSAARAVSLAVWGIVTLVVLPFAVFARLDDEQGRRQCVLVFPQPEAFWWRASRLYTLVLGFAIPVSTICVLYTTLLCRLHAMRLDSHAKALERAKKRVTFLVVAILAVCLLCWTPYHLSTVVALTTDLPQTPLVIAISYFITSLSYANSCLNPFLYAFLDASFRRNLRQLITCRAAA
# OX1R antag-1 = OX1R (HCRTR1) antagonists, primary screen, fluorescence, CHO/OX1R cells, Fluo-8 calcium, orexin A; Orexin/Hypocretin receptor type 1 (Homo sapiens), O43613; Fluo-8 calcium fluorescence; inhibition, % at 5 µM; hit rate 0.43% among 330,000; AID 434989, 2010;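 active = inhibition above its plate's threshold, mean inhibition of all tested compounds on the plate plus 3 SD, cut at about 37% in these data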;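 also: 0% = orexin A challenge wells and 100% = SB-334867-A antagonist wells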
# TAAR1 antagonist = human TAAR1 antagonists, primary screen, Fluo-8 calcium fluorescence, CHO RD-HGA16 cells; Trace amine-associated receptor 1 (Homo sapiens), Q96RJ0; antagonist; inhibition, % at 3 µM; hit rate 1.5% among 360,000; AID 624466, 2012;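 active = inhibition above a per-plate cutoff, the mean inhibition of test compounds on that plate plus 3 SD, cut at about 49% in these data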;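 also: 0% = DMSO plus EC80 beta-PEA response and 100% = DMSO alone without agonist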
#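 test system = CHO RD-HGA16 cells bearing hTAAR1 | replication = singlicate | controls = DMSO-only wells and EC80 β-PEA-stimulated wells | reagent = EC80 β-phenethylamine stimulus | read-out basis = percent inhibition of PEA-evoked calcium signal, max/basal emission ratio | schedule = seeding 17-24 h prior, 75-min 37 °C, 30-min RT dye loading | signal = kinetic Fluo-8 calcium fluorescence measurement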
# OX1R antag-2 = antagonists of human orexin 1 receptor (OX1R); Orexin/Hypocretin receptor type 1 (Homo sapiens), O43613; OX1R-expressing cells, FRET antagonist read-out; inhibition, % at 6.6 µM; hit rate 1.8% among 330,000; in the data active = inhibition mostly above about 38%, no sharp cut-off; inactive = mostly below about 40%;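 also: 0% = agonist challenge alone and 100% = reference antagonist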
# The depositor's hits bear a star; nt = no result given. In the library only some 4.6% were active in any assay of this set; here they are far more common.
SMILES,CHO parental Ca,TAAR1 ag,GPR7 antag,OX1R antag-1,TAAR1 antagonist,OX1R antag-2
CCCCC1(C)OC(=O)C(=Cc2ccc(N(CC)CC)cc2)C(=O)O1 (stereo unspecified),4,46*,-9,-4,19,19
CC(=O)Nc1ccc(S(=O)(=O)N2CCSC2c2ccccc2)cc1 (stereo unspecified),11,21,-5,-13,0,20
Cc1cccc(N2CCN(C(=O)C3CC(=O)N(c4ccc5c(c4)OCCO5)C3)CC2C)c1 (stereo unspecified),-14,17,nt,1,55*,-4
Oc1ccc(C[C@@H]2CNCCN2CCCCC2CCCCC2)cc1,20,43*,nt,-4,3,5
NC(=O)[C@@H]1CCCNc2c(F)cc([N+](=O)[O-])cc2C(=O)N[C@@H](CCC(=O)O)C(=O)N[C@@H](CO)C(=O)N1,-2,8,-11,6,-8,60*
COc1ccccc1CNC(=O)/C=C/c1ccc(Br)o1,-15,-1,-7,-6,-3,8
Cc1ccc(NC(=O)c2cc(S(=O)(=O)N3CCCCC3)c[nH]2)cc1Cl,nt,2,nt,nt,-5,nt
CCOC(=O)CN1C(=O)S/C(=C/c2ccc(O)c([N+](=O)[O-])c2)C1=O,-7,7,-3,-6,7,56*
Cc1ccc(-c2nc3ccc([N+](=O)[O-])cc3[nH]2)cc1,-11,14,54*,-6,0,48
O=c1c2ccccc2sn1-c1nccs1,nt,47*,-3,nt,35,nt
COc1cccc2sc(Nc3nc(-c4ccccn4)cs3)nc12,45*,nt,-6,102*,nt,114*
NS(=O)(=O)c1ccc(CCNC(=O)CCCCCn2c(=S)[nH]c3ccc(Br)cc3c2=O)cc1,6,25,17*,-18,60*,19
Cc1c(NC(=O)c2ccc([N+](=O)[O-])o2)cccc1-c1nc2ncccc2o1,-15,2,10,-3,13,63*
COC(=O)[C@H](Cc1ccccc1)N1C[C@@H](N2CCC[C@H]2C)CS1(=O)=O,nt,0,nt,nt,3,nt
COc1ccc(CNC(=O)[C@H](Cc2ccccc2)NC(=O)CC[C@H]2O[C@@H](n3ccc(=O)[nH]c3=O)[C@H](O)[C@@H]2O)cc1,nt,4,nt,nt,-35,nt
O=[N+]([O-])c1ccc2nc(-c3ccncc3)[nH]c2c1,-9,2,-18,-5,-23,17
CCCCCNC(=O)C(c1ccc(C(F)(F)F)cc1)n1c(=O)c(-c2ccco2)nc2ccccc21 (stereo unspecified),nt,0,nt,nt,-3,nt
CN1C(=O)[C@@]2(O[C@H]3C=CC=CN3C3=C2C(=O)CCC3)c2cc([N+](=O)[O-])ccc21,nt,0,nt,nt,1,nt
Cc1ccc(S(=O)(=O)N2CC3C(=O)C[C@@H](c4ccccc4)N(S(=O)(=O)c4ccc(CCCOCCOCCNC(=O)OC(C)(C)C)cc4)C3CC2c2ccccc2)cc1 (stereo partly specified),nt,0,nt,nt,-13,nt
Cc1cc(OCCCN2CCC(C(O)(c3ccccc3)c3ccccc3)CC2)ccc1Br,nt,36,nt,nt,48,nt
COc1ccc(N2C(=O)c3[nH]nc(-c4ccccc4)c3C2c2ccc(Br)cc2)cc1 (stereo unspecified),nt,14,nt,nt,-7,nt
CC(C)(C)S(=O)(=O)N1C[C@H]2C(=C(CCO)C[C@H]3C(=O)N(c4ccccc4)C(=O)[C@H]32)[C@@H]1CCO,nt,1,nt,nt,-15,nt
COc1cccc(CNC(=O)CCC(=O)N2CCOCC2)c1,-1,6,nt,1,4,-1
COC(=O)C1=C(C)N(Cc2cccc(C(F)(F)F)c2)C(=NCc2ccc(OC)cc2)NC1c1cccc(C(F)(F)F)c1 (stereo unspecified),nt,27,nt,nt,23,nt
CC[n+]1c(/C=C/c2ccc(OC)c(OC)c2)ccc2ccccc21,-4,0,-8,-23,-21,65*
SMILES,CHO parental Ca,TAAR1 ag,GPR7 antag,OX1R antag-1,TAAR1 antagonist,OX1R antag-2
O=C(CSc1cccc[n+]1[O-])Nc1cc([N+](=O)[O-])ccc1Cl,-2,0,-13,-23,-5,43*
C[C@H]1CN([C@@H](C)CO)C(=O)CCCn2cc(nn2)CO[C@@H]1CN(C)S(=O)(=O)c1ccc(F)cc1,nt,1,nt,nt,11,nt
CCc1cccc(C)c1N=Cc1c(O)c2ccccc2oc1=O,-1,0,7,-4,2,54*
Cc1[nH]c2c(C)cccc2c1CCNC(=O)c1ccc2c(c1[N+](=O)[O-])C(=O)c1ccccc1C2=O,2,4,-3,5,20,75
CC[N+](CC)(CC)CCCCOc1ccc2c(c1)C(=O)c1cc(OCCCC[N+](CC)(CC)CC)ccc1-2,-7,0,-14,-6,-13,57*
O=C(CN(c1cccc([N+](=O)[O-])c1)S(=O)(=O)c1ccccc1)NCc1ccccc1,-20,11,2,-17,12,35
O=C(COC(=O)c1cc([N+](=O)[O-])ccc1N1CCOCC1)NC1CCCCC1,-20,2,nt,-28,-20,53*
O=C(COC(=O)C1c2ccccc2Oc2ccccc21)Nc1ccc2c(c1)OCO2,-7,14,-8,4,17,19
Cc1csc(SCC(=O)c2cc(C)n(Cc3cccs3)c2C)n1,42*,6,6,6,35,57
CCN(CC)S(=O)(=O)c1ccc(-c2ccc(S(=O)(=O)N(CC)CC)cc2)cc1,41*,6,2,19,35,24
Cc1ccc(NC(=O)Cn2c(=O)oc3cc(S(=O)(=O)N4CCC(C)CC4)ccc32)cc1C,32*,-2,-16,-8,18,14
OC(CNCCC1C=Nc2ccccc21)Cn1c2ccc(Cl)cc2c2cc(Cl)ccc21 (stereo unspecified),56*,40*,6,39,42,3
CCN(CC)c1ccc(S(=O)(=O)N2CCOCC2)cc1NC(=O)COC(=O)/C=C/c1ccco1,nt,10,nt,nt,54*,nt
CS(=O)(=O)Nc1ccccc1C(=O)OCC(=O)N1CCC(c2ccccc2)=N1,-4,14,nt,8,8,63*
Fc1ccc(F)c(NC(=S)NCCc2ccccc2)c1,11,3,-4,-7,8,38
CCCCn1nnnc1C(c1ccccc1)N1CCc2ccccc2C1 (stereo unspecified),nt,-2,nt,nt,11,nt
CCOC(=O)N1CCN(C(c2ccnc3ccccc23)c2nnnn2-c2ccc3c(c2)OCCO3)CC1 (stereo unspecified),nt,1,nt,nt,-4,nt
O=C(NCCN1C(=O)S/C(=C\c2ccccc2F)C1=O)C1CC(=O)N(Cc2ccccc2)C1 (stereo unspecified),-26,27,nt,-7,54*,19
COC(=O)C1=C(C)N(Cc2ccccc2)C(=S)N[C@H]1c1cccc(C(F)(F)F)c1,-12,6,nt,19,56*,27
CC(=O)c1ccc(S(=O)(=O)N2CCN(c3nc(-c4cccnc4)nc4ccccc34)CC2)cc1,-27,9,nt,-24,38,10

# Screening data from PubChem.
